Laboratory results from ChEMBL document CHEMBL3822380, “Simple avarone mimetics as selective agents against multidrug resistant cancer cells” (Eur J Med Chem, 2016).
Values after ≈ are worked out from the molar mass of the structure shown.

Legend:
[1] = system: Micrococcus luteus; assay: Antibacterial activity against Micrococcus luteus ATCC 4698 by broth microdilution method; assay type: functional; conditions: NCTC 2665
In short: (§1)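 Broth microdilution per NCCLS. Compounds dissolved in DMSO as 10 mg/mL stock, diluted in Mueller Hinton broth (bacteria) or Sabouraud dextrose broth (fungi). Amikacin served as the positive control for bacteria and nystatin for fungi.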

[2] = system: Clostridium sporogenes; assay: Antibacterial activity against Clostridium sporogenes ATCC 19404 by broth microdilution method; assay type: functional; in short: as §1
[3] = system: Escherichia coli; assay: Antibacterial activity against Escherichia coli ATCC 25922 by broth microdilution method; assay type: functional; in short: as §1
[4] = system: Proteus hauseri; assay: Antibacterial activity against Proteus hauseri ATCC 13315 by broth microdilution method; assay type: functional; in short: as §1
[5] = system: Salmonella enteritidis; assay: Antibacterial activity against Salmonella enterica subsp. enterica serovar Enteritidis ATCC 13076 by broth microdilution method; assay type: functional; in short: as §1
[6] = system: Pseudomonas aeruginosa; assay: Antibacterial activity against Pseudomonas aeruginosa ATCC 9027 by broth microdilution method; assay type: functional; in short: as §1
[7] = system: Candida albicans; assay: Antifungal activity against Candida albicans ATCC 10231 by broth microdilution method; assay type: functional; in short: as §1
[8] = system: Saccharomyces cerevisiae; assay: Antifungal activity against Saccharomyces cerevisiae ATCC 9763 by broth microdilution method; assay type: functional; in short: as §1
[9] = system: Aspergillus brasiliensis; assay: Antifungal activity against Aspergillus brasiliensis ATCC 16404 by broth microdilution method; assay type: functional; in short: as §1
[10] = system: Kocuria rhizophila; assay: Antibacterial activity against Kocuria rhizophila ATCC 9341 by broth microdilution method; assay type: functional; conditions: DC2201; in short: as §1
[11] = system: NCI-H460; assay: Cytotoxicity against human NCI-H460 cells after 72 hrs by MTT assay; assay type: functional, cell-based; conditions: NCI-H460, 72 h
In short: (§2)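 Seeding in 96-well plates at 1000 (NCI-H460), 2000 (NCI-H460/R) or 4000 (HaCaT) cells/well, treated after 24 h for 72 h. MTT at 0.4 mg/mL final, 4 h at 37 °C. Formazan dissolved in DMSO, absorbance read at 540 nm. Inhibition % = (1 − A treated/A untreated)×100. IC30 and IC50 obtained by linear regression.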

[12] = system: NCI-H460; assay: Cytotoxicity against multidrug resistant human NCI-H460 cells after 72 hrs by MTT assay; assay type: functional, cell-based; conditions: NCI-H460, 72 h; in short: as §2
[13] = system: HaCaT; assay: Cytotoxicity against human HaCaT cells after 72 hrs by MTT assay; assay type: cell-based; conditions: for IC50: Homo sapiens, HaCaT; for IC30: human, hacat; in short: as §2
[14] = system: Staphylococcus aureus; assay: Antibacterial activity against Staphylococcus aureus ATCC 6538 by broth microdilution method; assay type: functional; in short: as §1
[15] = system: Bacillus spizizenii; assay: Antibacterial activity against Bacillus subtilis ATCC 6633 by broth microdilution method; assay type: functional; in short: as §1
[16] = system: Micrococcus luteus; assay: Antibacterial activity against Micrococcus luteus ATCC 10240 by broth microdilution method; assay type: functional; in short: as §1
[17] = Selectivity ratio of IC30/IC50 for human HaCaT cells to IC30/IC50 for human NCI-H460 cells; assay type: ADME, cell-based; conditions: HaCaT cells versus NCI-H460 cells
In short: (§3)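 Fold threshold of 1.5 used to call selectivity to cancer cells, resistance, or selectivity to MDR cells.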

[18] = Selectivity ratio of IC30/IC50 for human HaCaT cells to IC30/IC50 for multidrug resistant human NCI-H460 cells; assay type: ADME, cell-based; conditions: HaCaT cells versus multidrug resistant NCI-H460 cells; in short: as §3

| Molecule | MIC [1] [µM] | MIC [2] [µM] | MIC [3] [µM] | MIC [4] [µM] | MIC [5] [µM] | MIC [6] [µM] | MIC [7] [µM] | MIC [8] [µM] | MIC [9] [µM] | MIC [10] [µM] | IC30 [11] [µM] | IC50 [11] [µM] | IC30 [12] [µM] | IC50 [12] [µM] | IC50 [13] [µM] | IC30 [13] [µM] | MIC [14] [µM] | MIC [15] [µM] | MIC [16] [µM] | further results |
| --- | --- | --- | --- | --- | --- | --- | --- | --- | --- | --- | --- | --- | --- | --- | --- | --- | --- | --- | --- | --- |
| CNC1=CC(=O)C=C(C(C)(C)C)C1=O | 1620 (≈ 313 µg/mL) | 1620 (≈ 313 µg/mL) | 202 (≈ 39 µg/mL) | 1620 (≈ 313 µg/mL) | 1620 (≈ 313 µg/mL) | 3240 (≈ 626 µg/mL) | 1620 (≈ 313 µg/mL) | 3240 (≈ 626 µg/mL) | 103 (≈ 19.9 µg/mL) | 813 (≈ 157 µg/mL) | 14 | 25 | 15 | 23 | 10 | 8 | 51 (≈ 9.86 µg/mL) | 1620 (≈ 313 µg/mL) | 202 (≈ 39 µg/mL) |  |
| CNC1=CC(=O)C(C(C)(C)C)=CC1=O | 831 (≈ 161 µg/mL) | 813 (≈ 157 µg/mL) | 104 (≈ 20.1 µg/mL) | 813 (≈ 157 µg/mL) | 813 (≈ 157 µg/mL) | 1620 (≈ 313 µg/mL) | 1620 (≈ 313 µg/mL) | 1620 (≈ 313 µg/mL) | 51 (≈ 9.86 µg/mL) | 409 (≈ 79 µg/mL) | 34 | 63 | 31 | 58 | 28 | 17 | 25 (≈ 4.83 µg/mL) | 813 (≈ 157 µg/mL) | 103 (≈ 19.9 µg/mL) |  |
| NCC[C@H](O)C(=O)N[C@@H]1C[C@H](N)[C@@H](O[C@H]2O[C@H](CN)[C@@H](O)[C@H](O)[C@H]2O)[C@H](O)[C@H]1O[C@H]1O[C@H](CO)[C@@H](O)[C@H](N)[C@H]1O [AMIKACIN] | 3 (≈ 1.76 µg/mL) | 26 (≈ 15.2 µg/mL) | 9 (≈ 5.27 µg/mL) | 12 (≈ 7.03 µg/mL) | 14 (≈ 8.2 µg/mL) | 85 (≈ 49.8 µg/mL) |  |  |  | 3 (≈ 1.76 µg/mL) |  |  |  |  |  |  | 19 (≈ 11.1 µg/mL) | 72 (≈ 42.2 µg/mL) | 14 (≈ 8.2 µg/mL) |  |
| NYSTATIN |  |  |  |  |  |  | 2700 | 1350 | 1350 |  |  |  |  |  |  |  |  |  |  |  |
| CCNC1=CC(=O)C=C(C(C)(C)C)C1=O | 758 (≈ 157 µg/mL) | 758 (≈ 157 µg/mL) | 24 (≈ 4.97 µg/mL) | 758 (≈ 157 µg/mL) | 381 (≈ 79 µg/mL) | 758 (≈ 157 µg/mL) | 1510 (≈ 313 µg/mL) | 1510 (≈ 313 µg/mL) | 48 (≈ 9.95 µg/mL) | 381 (≈ 79 µg/mL) | 4 | 13 | 5 | 14 | 30 | 22 | 24 (≈ 4.97 µg/mL) | 758 (≈ 157 µg/mL) | 24 (≈ 4.97 µg/mL) | selectivity ratio [17]: ≤ 1.5; selectivity ratio [18]: ≤ 1.5 |
| CCCCNC1=CC(=O)C=C(C(C)(C)C)C1=O | 154 (≈ 36.2 µg/mL) | 1240 (≈ 291 µg/mL) | 9 (≈ 2.12 µg/mL) |  | 620 (≈ 146 µg/mL) | 620 (≈ 146 µg/mL) | 77 (≈ 18.1 µg/mL) | 154 (≈ 36.2 µg/mL) | 620 (≈ 146 µg/mL) |  | 4 | 14 | 4 | 13 | 11 | 7 | 9 (≈ 2.12 µg/mL) | 1240 (≈ 291 µg/mL) | 9 (≈ 2.12 µg/mL) |  |
| CCNC1=CC(=O)C(C(C)(C)C)=CC1=O | 1510 (≈ 313 µg/mL) | 1510 (≈ 313 µg/mL) | 188 (≈ 39 µg/mL) | 1510 (≈ 313 µg/mL) | 758 (≈ 157 µg/mL) | 3020 (≈ 626 µg/mL) | 1510 (≈ 313 µg/mL) | 3020 (≈ 626 µg/mL) | 381 (≈ 79 µg/mL) | 758 (≈ 157 µg/mL) | 45 | 64 | 45 | 65 | 75 | 50 | 96 (≈ 19.9 µg/mL) | 1510 (≈ 313 µg/mL) | 48 (≈ 9.95 µg/mL) |  |
